16 molecules from ChEMBL document CHEMBL1133181, “A novel approach for the virtual screening and rational design of anticancer compounds” (J Med Chem, 2000) can be followed below.

One may read the IC50 as the concentration that inhibits the measured activity by half. A high value points to weaker potency in that assay.

Values after ≈ are worked out from the molar mass of the structure shown.

Test [1] is described as follows: Antitumor activity to reduce proliferation of human T-lymphocyte CEM/0 cells by 50%. The class given is functional, cell-based. A digest of the protocol:
(§1)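 CEM or Molt4/C8 cells were seeded into 96-well wells with test compound and grown for 72 h at 37 °C in a humidified, CO2-controlled atmosphere. Cells were then counted with a Coulter counter. IC50 is the compound concentration that reduced the number of living cells by 50%.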

Test [2] is described as follows: Antitumor activity to reduce proliferation of human T-lymphocyte Molt4/C8 cells by 50%. The conditions noted are these: molt-4. The class given is functional, cell-based. In a few lines: as §1
Test [3] has as its system L1210. Description: Antitumor activity to reduce proliferation of murine leukemia L1210/0 cells by 50%. The class given is functional, cell-based, Mus musculus. In a few lines: (§2)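 L1210 murine leukemia cells were incubated in 96-well microtiter wells with test compound for 48 h at 37 °C under humidified, CO2-controlled conditions. Cell numbers were then counted with a Coulter counter. IC50 was taken as the concentration giving a 50% reduction in living cell count.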

Test [4] in a line: Concentration required to reduce proliferation of human T-lymphocyte CEM/0 cells by 50%. The class given is functional, cell-based. A digest of the protocol: as §1
Test [5] is described as follows: Concentration required to reduce proliferation of human T-lymphocyte Molt4/C8 cells by 50%. It counts as functional, cell-based. The conditions noted are these: molt-4. A digest of the protocol:
as §1

Test [6] has as its system L1210. Description: Concentration required to reduce proliferation of murine leukemia L1210/0 cells by 50%. The class given is functional, cell-based, Mus musculus. In a few lines:
as §2

In the case of `O=c1[nH]c(=O)n(C2CCCC2CO)cc1I` (stereo in doubt; 4a), the IC50 in test [1] worked out at 57.4 µg/mL (≈ 171 µM); in test [2], 77.4 µg/mL (≈ 230 µM); in test [3], 52.3 µg/mL (≈ 156 µM).
Regarding `OCC1CCCC1Cn1cnc2c(Cl)ncnc21` (cis isomer), the IC50 in test [1] turned out to be 16 µg/mL (≈ 60 µM); in test [2] it was 6.54 µg/mL (≈ 24.5 µM); in test [3], 14 µg/mL (≈ 52.5 µM).
The matching figures for `O=c1ccn(CC2CCCC2CO)c(=O)[nH]1` (configuration not stated): more than 200 µg/mL, more than 200 µg/mL and more than 200 µg/mL.
For `OCC1CCCC1Cn1cnc2c(O)ncnc21` (cis isomer), the IC50 in test [4], in test [5] and in test [6] was more than 200 µg/mL throughout.
On to `OCC1CCCC1n1cnc2c(Cl)ncnc21` (cis isomer), for which the IC50 in test [1] stood at 61 µg/mL (≈ 241 µM); in test [2], 49.9 µg/mL (≈ 197 µM); in test [3], 62.8 µg/mL (≈ 249 µM).
For `OCC1CCCC1n1cnc2c(Cl)ncnc21` (trans isomer) the same measures were 19 µg/mL (≈ 75.2 µM), 39.2 µg/mL (≈ 155 µM) and 56.1 µg/mL (≈ 222 µM).
For `O=c1ccn(C2CCCC2CO)c(=O)[nH]1` (trans isomer) the same measures were more than 200 µg/mL, more than 200 µg/mL and more than 200 µg/mL.
The matching figures for `O=c1[nH]c(=O)n(C2CCCC2CO)cc1I` (trans isomer): more than 200 µg/mL, more than 200 µg/mL and more than 200 µg/mL.
For `OCC1CCCC1n1cnc2c(O)ncnc21` (trans isomer), the IC50 in test [4], in test [5] and in test [6] was more than 200 µg/mL throughout.
For `Nc1ncnc2c1ncn2C1CCCC1CO` (cis isomer), the IC50 in test [1] and in test [3] was more than 200 µg/mL each time.
With `Nc1ncnc2c1ncn2CC1CCCC1CO` (stereo in doubt; 7c), the IC50 in test [1] was found to be 108 µg/mL (≈ 437 µM); in test [2], 100 µg/mL (≈ 404 µM); in test [3], 102 µg/mL (≈ 412 µM).
Regarding `OCC1CCCC1Cn1cnc2c(Cl)ncnc21` (trans isomer), the IC50 in test [1] turned out to be 15 µg/mL (≈ 56.2 µM); in test [2], 22.3 µg/mL (≈ 83.6 µM); in test [3], 48.7 µg/mL (≈ 183 µM).
For `O=c1[nH]c(=O)n(CC2CCCC2CO)cc1I` (trans isomer) the same measures were 131 µg/mL (≈ 374 µM), 158 µg/mL (≈ 451 µM) and 65.8 µg/mL (≈ 188 µM).
As to `Nc1ncnc2c1ncn2CC1CCCC1CO` (trans isomer), the IC50 in test [1], in test [2] and in test [3] was more than 200 µg/mL each time.
On to `O=c1[nH]c(=O)n(CC2CCCC2CO)cc1I` (cis isomer), for which the figures for the IC50 in test [1], in test [2] and in test [3] were 117 µg/mL (≈ 334 µM), 108 µg/mL (≈ 308 µM) and 71.1 µg/mL (≈ 203 µM), respectively.
In the case of `Nc1ncnc2c1ncn2C1CCCC1CO` (trans isomer), the IC50 in test [1] is 180 µg/mL (≈ 772 µM); in test [2] it was more than 200 µg/mL; in test [3] it was 179 µg/mL (≈ 767 µM).
